Here are results for 3 compounds from ChEMBL document CHEMBL1799980, “Protuboxepins A and B and protubonines A and B from the marine-derived fungus Aspergillus sp. SF-5044” (J Nat Prod, 2011).

pIC50: −log10 of the molar value. The source made the active and inactive calls. The rule behind the calls is not given here.

The nature of data set [1]: Growth inhibition of rat 3Y1 cells at 250 uM after 48 hrs by cell proliferation assay. It counts as cell-based. Particulars: 3y1, 48 h. Summed up: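 Cells seeded in 96-well plates at 5 × 10^3 per well. Compounds dissolved in DMSO and applied for 48 h. Viability read with an EZ-CyTox cell viability kit by absorbance at 450 nm.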
The test system of data set [2] is HL-60. Briefly: Growth inhibition of human HL60 cells at 250 uM after 48 hrs by cell proliferation assay. The format is functional, cell-based.
Data set [3] concerns Hep 3B2. The data set is described as follows: Growth inhibition of human Hep3B cells at 250 uM after 48 hrs by cell proliferation assay. It counts as functional, cell-based. The procedure, abridged: (§1)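 Hep3B hepatocellular carcinoma cells plated at 5 × 10^3 per well in 96-well format. Treatment with DMSO-dissolved compounds, including 250 μM, lasted 48 h. Proliferation was read with the EZ-CyTox kit by A450.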

Data set [4] has as its system MDA-MB-231. The data set is described as follows: Growth inhibition of human MDA-MB-231 cells at 250 uM after 48 hrs by cell proliferation assay. It counts as functional, cell-based. Summed up:
(§2)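 MDA-MB-231 breast adenocarcinoma cells at 5 × 10^3 per well in a 96-well microplate. Compounds were dissolved in DMSO and applied for 48 h, including a 250 μM level. Viability was measured with the EZ-CyTox kit as A450.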

Data set [5] deals with K562. The data set is described as follows: Growth inhibition of human K562 cells at 250 uM after 48 hrs by cell proliferation assay. The format is functional, cell-based. Summed up:
(§3)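 K562 leukemia cells seeded at 3 × 10^4 per well in 96-well plates and exposed for 48 h to compounds in DMSO, including 250 μM. Readout was EZ-CyTox cell viability reagent with absorbance at 450 nm.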

Data set [6] concerns MDA-MB-231. Briefly: Growth inhibition of human MDA-MB-231 cells after 48 hrs by cell proliferation assay. The format is functional, cell-based. Particulars: MDA-MB-231, 48 h. The procedure, abridged: as §2
Data set [7] deals with K562. Briefly: Growth inhibition of human K562 cells after 48 hrs by cell proliferation assay. The format is functional, cell-based. Particulars: K562, 48 h. Summed up:
as §3

A short description of data set [8]: Growth inhibition of human Hep3B cells after 48 hrs by cell proliferation assay. It counts as functional, cell-based, Hep 3B2. Summed up:
as §1

Data set [9] concerns HL-60. Briefly: Growth inhibition of human HL60 cells after 48 hrs by cell proliferation assay. The format is functional, cell-based. The conditions noted are these: HL-60, 48 h.
Data set [10] can be described thus: Growth inhibition of rat 3Y1 cells after 48 hrs by cell proliferation assay. The format is cell-based. Particulars: 3Y1, 48 h. The procedure, abridged:
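Rat 3Y1 fibroblasts seeded at 5 × 10^3 per well in 96-well plates and exposed 48 h to DMSO-dissolved test compounds. Proliferation was quantified with the EZ-CyTox viability kit by absorbance at 450 nm.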

Take `CC(=O)N1c2ccccc2[C@]2(O)C[C@@H]3C(=O)N[C@@H](CC(C)C)C(=O)N3[C@H]12` [PROTUBONINE A]: in data set [1], the “growth inhibition (GI)” value is given as “Not Active”. The “growth inhibition (GI)” value in [2], in data set [3], in data set [4] and in data set [5] was “inactive” each time.
Consider `CC(=O)O[C@@]12C[C@@H]3C(=O)N[C@@H](CC(C)C)C(=O)N3[C@@H]1N(C(C)=O)c1ccccc12` [PROTUBONINE B], for which the “growth inhibition (GI)” value in data set [1] is given as “Not Active”. Further, the “growth inhibition (GI)” value in [2], in [3], in data set [4] and in data set [5] was “inactive” in each case.
What is called pIC50 is −log10 of the IC50, conventionally taken in molar units. Read a low pIC50 as a large IC50. As for `CCC(C)[C@@H]1NC(=O)[C@@H](Cc2ccccc2)n2c1nc1c(c2=O)C=CC=CO1` (stereo not given in full) [PROTUBOXEPIN A], the pIC50 is 3.89 in data set [6]; 3.60 in data set [7]; 3.82 in data set [8]; 4.12 in data set [9]; 3.74 in data set [10].
